Results as given in ChEMBL document CHEMBL3259629, “Discovery and optimization of piperidyl-1,2,3-triazole ureas as potent, selective, and in vivo-active inhibitors of α/β-hydrolase domain containing 6 (ABHD6)” (J Med Chem, 2013).
Active and inactive are the calls of the source. The calls are words filed in the database; no cut-off is given here.

Tests used:
Mus musculus = assay: In vivo inhibition of ABHD6 in C57Bl/6 mouse liver at 20 mg/kg, ip after 4 hrs by FP-rhodamine/HT-10-labelled gel-based competitive assay; type: functional, organism-based; parameters: dose 20 mg/kg
Outline: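 C57Bl/6 mice dosed i.p. at 1–40 mg kg⁻¹ in 18:1:1 saline/ethanol/PEG40, 10 μL g⁻¹, for 4 hr, then killed. Brain and liver membrane proteomes labelled with FP-rhodamine or HT-01 (1 μM, 30 min, 37 °C) and resolved by SDS-PAGE with in-gel fluorescence scanning.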

[1] = target: T1, Monoacylglycerol lipase ABHD6 (Mus musculus) (UniProt Q8R2Y0); conditions: Neuro2a, 3 nM
T1 sequence (whole entry): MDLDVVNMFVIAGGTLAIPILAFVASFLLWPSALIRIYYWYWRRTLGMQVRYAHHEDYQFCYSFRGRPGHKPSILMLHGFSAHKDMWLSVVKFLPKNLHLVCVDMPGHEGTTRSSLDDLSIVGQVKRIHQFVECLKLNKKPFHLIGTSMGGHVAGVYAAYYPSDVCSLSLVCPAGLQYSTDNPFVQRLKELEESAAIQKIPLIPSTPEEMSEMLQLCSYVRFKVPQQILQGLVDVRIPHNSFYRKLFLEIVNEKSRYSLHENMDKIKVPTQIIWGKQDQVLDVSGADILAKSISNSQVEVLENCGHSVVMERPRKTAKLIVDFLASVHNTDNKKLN

[2] = target: T2, Protein phosphatase methylesterase 1 (Mus musculus) (UniProt Q8BVQ5); conditions: Neuro2a, 3 nM
T2 sequence (whole entry): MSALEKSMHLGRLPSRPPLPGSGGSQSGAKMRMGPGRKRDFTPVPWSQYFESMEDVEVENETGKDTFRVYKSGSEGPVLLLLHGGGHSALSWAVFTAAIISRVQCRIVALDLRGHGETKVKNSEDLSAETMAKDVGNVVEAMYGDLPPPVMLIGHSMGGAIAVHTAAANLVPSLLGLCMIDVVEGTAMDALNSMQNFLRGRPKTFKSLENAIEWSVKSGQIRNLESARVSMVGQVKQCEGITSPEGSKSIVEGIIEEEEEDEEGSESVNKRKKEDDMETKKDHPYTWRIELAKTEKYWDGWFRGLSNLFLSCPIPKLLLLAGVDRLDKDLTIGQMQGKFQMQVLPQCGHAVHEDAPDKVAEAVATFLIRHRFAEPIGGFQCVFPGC

[3] = target: T3, Protein ABHD13 (Mus musculus) (UniProt Q80UX8); conditions: Neuro2a, 3 nM
T3 sequence (whole entry): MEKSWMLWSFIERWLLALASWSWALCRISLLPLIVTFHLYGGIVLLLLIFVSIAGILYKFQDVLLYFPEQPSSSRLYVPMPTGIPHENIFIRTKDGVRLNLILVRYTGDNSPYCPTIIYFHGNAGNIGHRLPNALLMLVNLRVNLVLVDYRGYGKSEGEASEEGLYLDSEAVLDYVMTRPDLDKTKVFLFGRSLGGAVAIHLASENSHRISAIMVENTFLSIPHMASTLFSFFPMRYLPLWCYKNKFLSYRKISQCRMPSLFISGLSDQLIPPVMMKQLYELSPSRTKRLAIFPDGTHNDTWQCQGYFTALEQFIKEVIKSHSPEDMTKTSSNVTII

[4] = target: T4, Lysosomal Pro-X carboxypeptidase (Mus musculus) (UniProt Q7TMR0); conditions: Neuro2a, 3 nM
T4 sequence (whole entry): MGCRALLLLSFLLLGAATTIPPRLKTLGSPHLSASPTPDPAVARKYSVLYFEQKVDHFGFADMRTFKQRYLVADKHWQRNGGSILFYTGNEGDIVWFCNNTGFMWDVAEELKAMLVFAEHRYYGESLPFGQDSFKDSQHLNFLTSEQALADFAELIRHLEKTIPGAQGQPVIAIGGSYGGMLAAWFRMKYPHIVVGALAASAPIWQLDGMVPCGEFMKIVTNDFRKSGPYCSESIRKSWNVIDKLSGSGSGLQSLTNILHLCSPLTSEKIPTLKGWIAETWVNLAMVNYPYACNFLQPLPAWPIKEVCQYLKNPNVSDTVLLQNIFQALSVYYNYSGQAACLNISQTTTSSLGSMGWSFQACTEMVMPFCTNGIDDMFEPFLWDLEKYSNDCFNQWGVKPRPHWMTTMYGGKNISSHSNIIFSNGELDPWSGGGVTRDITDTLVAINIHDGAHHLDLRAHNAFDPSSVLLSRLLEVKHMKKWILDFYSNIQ

[5] = target: T5, Lysophosphatidylserine lipase ABHD12 (Mus musculus) (UniProt Q99LR1); conditions: Neuro2a, 3 nM
T5 sequence (whole entry): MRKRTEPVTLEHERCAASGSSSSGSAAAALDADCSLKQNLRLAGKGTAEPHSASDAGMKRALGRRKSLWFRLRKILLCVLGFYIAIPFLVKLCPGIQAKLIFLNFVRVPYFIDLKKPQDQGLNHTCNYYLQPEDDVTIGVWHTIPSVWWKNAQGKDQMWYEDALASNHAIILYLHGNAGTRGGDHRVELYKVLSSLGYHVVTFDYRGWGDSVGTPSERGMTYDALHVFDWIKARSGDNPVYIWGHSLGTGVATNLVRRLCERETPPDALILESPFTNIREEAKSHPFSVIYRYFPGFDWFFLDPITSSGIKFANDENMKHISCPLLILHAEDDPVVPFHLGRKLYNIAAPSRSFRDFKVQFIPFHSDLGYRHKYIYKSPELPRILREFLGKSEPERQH

[6] = target: T6, Presenilin-associated rhomboid-like protein, mitochondrial (Mus musculus) (UniProt Q5XJY4); conditions: Neuro2a, 3 nM
T6 sequence (whole entry): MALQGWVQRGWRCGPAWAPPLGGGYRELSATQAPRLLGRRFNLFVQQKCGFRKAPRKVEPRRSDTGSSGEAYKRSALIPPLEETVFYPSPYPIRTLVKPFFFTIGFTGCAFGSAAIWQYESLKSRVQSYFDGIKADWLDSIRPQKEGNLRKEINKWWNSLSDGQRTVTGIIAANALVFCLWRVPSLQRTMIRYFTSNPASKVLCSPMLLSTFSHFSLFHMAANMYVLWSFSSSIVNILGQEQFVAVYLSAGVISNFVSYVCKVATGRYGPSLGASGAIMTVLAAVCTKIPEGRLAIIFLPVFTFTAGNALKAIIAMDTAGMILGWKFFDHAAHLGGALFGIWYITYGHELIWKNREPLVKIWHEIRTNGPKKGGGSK

SMILES	inhibition (Mus musculus)	inhibition [1] [%]	inhibition [2] [%]	inhibition [3] [%]	inhibition [4] [%]	inhibition [5] [%]	inhibition [6] [%]
O=C(N1CCCCC1c1ccccc1)n1cc(-c2ccc(-c3cccc(CO)c3)cc2)nn1 (racemic)	Active	> 90	< 50	< 50	< 50	< 50	< 50
O=C(c1cccc(-c2ccc(-c3cn(C(=O)N4CCCCC4c4ccccc4)nn3)cc2)c1)N1CCCCC1 (racemic)	Active	> 80	< 50	< 50	< 50	< 50	< 50
O=C(O)c1cccc(-c2ccc(-c3cn(C(=O)N4CCCCC4Cc4ccccc4)nn3)cc2)c1 (racemic)	Active	> 90	< 50	< 50	< 50	< 50	< 50
